# Columns and labels:
# MCF7 = assay: Growth inhibition of human MCF7 cells after 96 hrs by SRB assay; format: functional, cell-based; settings: MCF7, 96 h
# WI-38 = assay: Growth inhibition of human WI38 cells after 96 hrs by SRB assay; format: cell-based; settings: WI-38, 96 h
# CAPAN-1 = assay: Growth inhibition of human Capan1 cells after 96 hrs by SRB assay; format: functional, cell-based; settings: CAPAN-1, 96 h
# Method in brief: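 Cell lines kept at 37 °C, 5% CO2 in medium with 10% FBS and 2 mM L-glutamine. Compound dissolved in water, filter-sterilised, 10 mM stock diluted into media. Growth read by 96 h sulforhodamine B assay, absorbance at 540 nm. IC50 taken from mean absorbance per concentration as % of untreated wells, >3 individual determinations with standard deviations.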
# MIA PaCa-2 [1] = assay: Antitumor activity against human MIAPaCa2 cells xenografted in CD-1 nude mouse assessed as change in tumor volume at 10 mg/kg, iv administered twice weekly for 4 weeks measured on day 29 relative to control; format: functional
# Method in brief: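 Female CD-1 nude mice (2-3 months, 20−25 g) given 5 x 10^6 MIA PaCa-2 cells subcutaneously in right flank with Matrigel; dosing began once tumors were established (approx. 13 days, mean 0.05 cm3). Eight mice/group, IV in saline twice weekly for 28 days (8 doses) against a saline group. Tumors measured by calliper (length × width × height × π/6), with body weight. Student's t test.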
# PANC-1 [2] = assay: Effect on GLI2 gene expression in human PANC1 cells at 400 nM after 6 hrs by RNA sequence analysis relative to control; format: functional
# Method in brief: (§1)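 PANC-1 (0.35 x 10^6) or MIA PaCa-2 (1.5 x 10^6) cells seeded overnight in 60 mm plates, then exposed to 400 nM compound for 6 or 24 h; untreated cells as controls. Cells were mycoplasma-free and STR-certified. Differential expression by RNA-seq, called at FDR < 0.1.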
# PANC-1 [3] = assay: Effect on GLI4 gene expression in human PANC1 cells at 400 nM after 6 hrs by RNA sequence analysis relative to control; format: functional; method in brief: as §1
# PANC-1 [4] = assay: Effect on IGF2 gene expression in human PANC1 cells at 400 nM after 6 hrs by RNA sequence analysis relative to control; format: functional; method in brief: as §1
# PANC-1 [5] = assay: Effect on MAPK12 gene expression in human PANC1 cells at 400 nM after 6 hrs by RNA sequence analysis relative to control; format: functional
# PANC-1 [6] = assay: Effect on PFKL gene expression in human PANC1 cells at 400 nM after 6 hrs by RNA sequence analysis relative to control; format: functional
# PANC-1 [7] = assay: Effect on PRDM16 gene expression in human PANC1 cells at 400 nM after 6 hrs by RNA sequence analysis relative to control; format: functional
# PANC-1 [8] = assay: Effect on PRKCZ gene expression in human PANC1 cells at 400 nM after 6 hrs by RNA sequence analysis relative to control; format: functional
# Method in brief: (§2)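 RNA-seq: cells seeded overnight in 60 mm plates (PANC-1 0.35 x 10^6, MIA PaCa-2 1.5 x 10^6 cells/well), then exposed to 400 nM compound for 6 or 24 h against untreated controls. Cell lines mycoplasma-free by RNA-capture ELISA and STR-profiled. Differentially expressed genes called at FDR < 0.1.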
# PANC-1 [9] = assay: Effect on SMO gene expression in human PANC1 cells at 400 nM after 6 hrs by RNA sequence analysis relative to control; format: functional; method in brief: as §2
# PANC-1 [10] = assay: Effect on TEAD3 gene expression in human PANC1 cells at 400 nM after 6 hrs by RNA sequence analysis relative to control; format: functional; method in brief: as §2
# MIA PaCa-2 [11] = assay: Effect on AKT1S1 gene expression in human MIAPaCa2 cells at 400 nM after 6 hrs by RNA sequence analysis relative to control; format: functional; method in brief: as §1
# MIA PaCa-2 [12] = assay: Effect on MAPK12 gene expression in human MIAPaCa2 cells at 400 nM after 6 hrs by RNA sequence analysis relative to control; format: functional
# MIA PaCa-2 [13] = assay: Effect on PFKFB4 gene expression in human MIAPaCa2 cells at 400 nM after 6 hrs by RNA sequence analysis relative to control; format: functional
# PANC-1 [14] = assay: Effect on AKT1S1 gene expression in human PANC1 cells at 400 nM after 24 hrs by RNA sequence analysis relative to control; format: functional; method in brief: as §1
# PANC-1 [15] = assay: Effect on GLI1 gene expression in human PANC1 cells at 400 nM after 24 hrs by RNA sequence analysis relative to control; format: functional; method in brief: as §1
# PANC-1 [16] = assay: Effect on IGF2 gene expression in human PANC1 cells at 400 nM after 24 hrs by RNA sequence analysis relative to control; format: functional; method in brief: as §1
# PANC-1 [17] = assay: Effect on IQSEC1 gene expression in human PANC1 cells at 400 nM after 24 hrs by RNA sequence analysis relative to control; format: functional; method in brief: as §1
# PANC-1 [18] = assay: Effect on PIK3R2 gene expression in human PANC1 cells at 400 nM after 24 hrs by RNA sequence analysis relative to control; format: functional
# PANC-1 [19] = assay: Effect on PLXNA1 gene expression in human PANC1 cells at 400 nM after 24 hrs by RNA sequence analysis relative to control; format: functional
# PANC-1 [20] = assay: Effect on ROBO3 gene expression in human PANC1 cells at 400 nM after 24 hrs by RNA sequence analysis relative to control; format: functional; method in brief: as §2
# PANC-1 [21] = assay: Effect on TP73 gene expression in human PANC1 cells at 400 nM after 24 hrs by RNA sequence analysis relative to control; format: functional; method in brief: as §2
# PANC-1 [22] = assay: Effect on ULK1 gene expression in human PANC1 cells at 400 nM after 24 hrs by RNA sequence analysis relative to control; format: functional; method in brief: as §2
# MIA PaCa-2 [23] = assay: Effect on CBFA2T3 gene expression in human MIAPaCa2 cells at 400 nM after 24 hrs by RNA sequence analysis relative to control; format: functional; method in brief: as §1
# MIA PaCa-2 [24] = assay: Effect on mLST8 gene expression in human MIAPaCa2 cells at 400 nM after 24 hrs by RNA sequence analysis relative to control; format: functional; method in brief: as §2
# MIA PaCa-2 [25] = assay: Effect on PAK1 gene expression in human MIAPaCa2 cells at 400 nM after 24 hrs by RNA sequence analysis relative to control; format: functional
# MIA PaCa-2 [26] = assay: Effect on PLXNA1 gene expression in human MIAPaCa2 cells at 400 nM after 24 hrs by RNA sequence analysis relative to control; format: functional
# MIA PaCa-2 [27] = assay: Effect on ULK1 gene expression in human MIAPaCa2 cells at 400 nM after 24 hrs by RNA sequence analysis relative to control; format: functional; method in brief: as §2
# Homo sapiens = species on record: Homo sapiens; assay: Stabilization of G-quadruplex DNA in human PANC1 cells assessed as increase in 53BP1 foci at 400 nM after 24 hrs by FITC/Cy5/DAPI staining based immunofluorescence assay relative to control; format: cell-based
# Method in brief: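 PANC-1 cells (8 x10^4 on coverslips) treated 24 h at 37 °C, or left untreated. Fixed in 4% paraformaldehyde, permeabilized with 0.1% Triton X-100, blocked in 2% milk. Stained with BG4 (20 nM), anti-FLAG and anti-53BP1, then Alexa-488/647 secondaries with DAPI. Deconvolved 100x z-stacks, 50-100 nuclei per replicate, three biological replicates; nuclear foci counted.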
smiles,measurement,setting,value
O=C1c2ccc3c4c(c(NCCN5CCCC5)cc(c24)C(=O)N1CCCN1CCOCC1)C(=O)N(CCCN1CCOCC1)C3=O,IC50,MCF7,159 nM
same,IC50,WI-38,1190 nM
same,IC50,CAPAN-1,16 nM
same,Activity,MIA PaCa-2 [1],-53.3%
same,log2FC,PANC-1 [2],-0.67
same,log2FC,PANC-1 [3],-1.26
same,log2FC,PANC-1 [4],-1.15
same,log2FC,PANC-1 [5],-0.75
same,log2FC,PANC-1 [6],-0.21
same,log2FC,PANC-1 [7],-2.4
same,log2FC,PANC-1 [8],-1.44
same,log2FC,PANC-1 [9],-0.92
same,log2FC,PANC-1 [10],-0.59
same,log2FC,MIA PaCa-2 [11],-0.54
same,log2FC,MIA PaCa-2 [12],-0.47
same,log2FC,MIA PaCa-2 [13],-1.02
same,log2FC,PANC-1 [14],-0.83
same,log2FC,PANC-1 [15],-0.57
same,log2FC,PANC-1 [16],-1.53
same,log2FC,PANC-1 [17],-0.5
same,log2FC,PANC-1 [18],-0.88
same,log2FC,PANC-1 [19],-1.5
same,log2FC,PANC-1 [20],-0.85
same,log2FC,PANC-1 [21],-0.99
same,log2FC,PANC-1 [22],-0.81
same,log2FC,MIA PaCa-2 [23],-2.86
same,log2FC,MIA PaCa-2 [24],-1.28
same,log2FC,MIA PaCa-2 [25],-1.13
same,log2FC,MIA PaCa-2 [26],-1.56
same,log2FC,MIA PaCa-2 [27],-0.6
same,fold change (FC),Homo sapiens,2
